ChEMBL document CHEMBL4715736, “Identification of anticancer agents based on the thieno[2,3-b]pyridine and 1H-pyrazole molecular scaffolds” (2016)

How the values were obtained:
Type in all cases: functional
Malme-3M = assay: Growth inhibition of human Malme-3M cells incubated for 48 hrs by sulforhodamine B assay
Procedure, shortened: (§1)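 NCI60 panel at the NCI Developmental Therapeutics Program. Only compounds active in the 10 µM screen went to dose-response testing. GI50, the concentration giving 50% of maximal inhibition of proliferation, and TGI, the concentration giving total growth inhibition, were derived from the dose-response curves.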

786-0 [1] = assay: Growth inhibition of human 786-0 cells assessed as cell growth at 1 uM incubated for 48 hrs by sulforhodamine B assay relative to control; conditions: read-out: Activity
Procedure, shortened: (§2)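 NCI Developmental Therapeutics Program NCI60 panel. Compounds that were active in the 10 µM one-dose screen went on to dose–response testing. Growth at each concentration is expressed relative to untreated control (100%). GI50 (concentration giving 50% of maximal inhibition of proliferation) and TGI (concentration giving total growth inhibition) were derived from the curves.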

OVCAR-4 = assay: Growth inhibition of human OVCAR-4 cells assessed as cell growth at 100 uM incubated for 48 hrs by sulforhodamine B assay relative to control; conditions: read-out: Activity
UO-31 [2] = assay: Growth inhibition of human UO-31 cells assessed as cell growth at 100 uM incubated for 48 hrs by sulforhodamine B assay relative to control; conditions: read-out: Activity
OVCAR-3 = assay: Growth inhibition of human OVCAR-3 cells assessed as cell growth at 0.01 uM incubated for 48 hrs by sulforhodamine B assay relative to control; conditions: read-out: Activity
SW-620 = assay: Growth inhibition of human SW-620 cells assessed as cell growth at 0.1 uM incubated for 48 hrs by sulforhodamine B assay relative to control; conditions: read-out: Activity
NCI-H322M = assay: Growth inhibition of human NCI-H322M cells assessed as cell growth at 0.01 uM incubated for 48 hrs by sulforhodamine B assay relative to control; conditions: read-out: Activity
SF-268 [3] = assay: Growth inhibition of human SF-268 cells assessed as cell growth at 1 uM incubated for 48 hrs by sulforhodamine B assay relative to control; conditions: read-out: Activity
HCC 2998 = assay: Growth inhibition of human HCC 2998 cells assessed as cell growth at 1 uM incubated for 48 hrs by sulforhodamine B assay relative to control; conditions: read-out: Activity; procedure, shortened: as §2
SN12C = assay: Growth inhibition of human SN12C cells assessed as cell growth at 0.1 uM incubated for 48 hrs by sulforhodamine B assay relative to control; conditions: read-out: Activity
SNB-75 = assay: Growth inhibition of human SNB-75 cells assessed as cell growth at 0.1 uM incubated for 48 hrs by sulforhodamine B assay relative to control; conditions: read-out: Activity
ACHN [4] = assay: Growth inhibition of human ACHN cells assessed as cell growth at 100 uM incubated for 48 hrs by sulforhodamine B assay relative to control; conditions: read-out: Activity
HOP-62 [5] = assay: Growth inhibition of human HOP-62 cells assessed as cell growth at 0.01 uM incubated for 48 hrs by sulforhodamine B assay relative to control; conditions: read-out: Activity
NCI-H226 = assay: Growth inhibition of human NCI-H226 cells assessed as cell growth at 1 uM incubated for 48 hrs by sulforhodamine B assay relative to control; conditions: read-out: Activity
Hs-578T [6] = assay: Growth inhibition of human Hs-578T cells assessed as cell growth at 1 uM incubated for 48 hrs by sulforhodamine B assay relative to control; conditions: read-out: Activity
786-0 [7] = assay: Growth inhibition of human 786-0 cells assessed as cell growth at 0.01 uM incubated for 48 hrs by sulforhodamine B assay relative to control; conditions: read-out: Activity; procedure, shortened: as §2
K562 = assay: Growth inhibition of human K562 cells incubated for 48 hrs by sulforhodamine B assay; procedure, shortened: as §1
786-0 [8] = assay: Growth inhibition of human 786-0 cells incubated for 48 hrs by sulforhodamine B assay; procedure, shortened: as §2
NCI-H460 = assay: Growth inhibition of human NCI-H460 cells assessed as cell growth at 0.1 uM incubated for 48 hrs by sulforhodamine B assay relative to control; conditions: read-out: Activity
RXF 393 = assay: Growth inhibition of human RXF 393 cells assessed as cell growth at 100 uM incubated for 48 hrs by sulforhodamine B assay relative to control; conditions: read-out: Activity
SF-268 [9] = assay: Growth inhibition of human SF-268 cells incubated for 48 hrs by sulforhodamine B assay
Procedure, shortened: (§3)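 NCI DTP 60-line human tumour panel. Dose-response curves were run only for ligands active in the initial 10 µM screen. GI50 (concentration giving 50% of maximal inhibition of proliferation) and TGI (concentration giving total growth inhibition) were derived from these curves.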

SK-MEL-5 = assay: Growth inhibition of human SK-MEL-5 cells assessed as cell growth at 0.01 uM incubated for 48 hrs by sulforhodamine B assay relative to control; conditions: read-out: Activity
UACC-257 [10] = assay: Growth inhibition of human UACC-257 cells assessed as cell growth at 100 uM incubated for 48 hrs by sulforhodamine B assay relative to control; conditions: read-out: Activity
ACHN [11] = assay: Growth inhibition of human ACHN cells assessed as cell growth at 0.1 uM incubated for 48 hrs by sulforhodamine B assay relative to control; conditions: read-out: Activity
MDA-MB-468 = assay: Growth inhibition of human MDA-MB-468 cells assessed as cell growth at 100 uM incubated for 48 hrs by sulforhodamine B assay relative to control; conditions: read-out: Activity
HOP-62 [12] = assay: Growth inhibition of human HOP-62 cells incubated for 48 hrs by sulforhodamine B assay; procedure, shortened: as §1
IGROV-1 = assay: Growth inhibition of human IGROV-1 cells assessed as cell growth at 0.01 uM incubated for 48 hrs by sulforhodamine B assay relative to control; conditions: read-out: Activity
DU-145 = assay: Growth inhibition of human DU-145 cells assessed as cell growth at 1 uM incubated for 48 hrs by sulforhodamine B assay relative to control; conditions: read-out: Activity; procedure, shortened: as §2
UACC-257 [13] = assay: Growth inhibition of human UACC-257 cells assessed as cell growth at 0.1 uM incubated for 48 hrs by sulforhodamine B assay relative to control; conditions: read-out: Activity
MCF7 = assay: Growth inhibition of human MCF7 cells assessed as cell growth at 0.1 uM incubated for 48 hrs by sulforhodamine B assay relative to control; conditions: read-out: Activity
UO-31 [14] = assay: Growth inhibition of human UO-31 cells incubated for 48 hrs by sulforhodamine B assay; procedure, shortened: as §3
Hs-578T [15] = assay: Growth inhibition of human Hs-578T cells assessed as cell growth at 0.01 uM incubated for 48 hrs by sulforhodamine B assay relative to control; conditions: read-out: Activity
[16] = read-out: LC50 (the source's name)

For `CCc1ccccc1NC(=O)c1sc2nc3c(cc2c1N)C(=O)CCC3`, the GI50 (Malme-3M) was 26.2 µM, the LC50 (Malme-3M) was > 100 µM and the TGI (Malme-3M) was ≥ 100 µM. For the same molecule, the growth at 1 µM (786-0 [1]) was 38%, the growth at 100 µM (OVCAR-4) was 8% and the growth at 100 µM (UO-31 [2]) was 18%. The growth at 0.01 µM (OVCAR-3) was 107%, the growth at 0.1 µM (SW-620) was 83% and the growth at 0.01 µM (NCI-H322M) was 97%. It also gave a growth at 1 µM (SF-268 [3]) of 53%, a growth at 1 µM (HCC 2998) of 56% and a growth at 0.1 µM (SN12C) of 88%. It also gave a growth at 0.1 µM (SNB-75) of 73%, a growth at 100 µM (ACHN [4]) of 10% and a growth at 0.01 µM (HOP-62 [5]) of 91%. For the same molecule, the growth at 1 µM (NCI-H226) was 63%, the growth at 1 µM (Hs-578T [6]) was 18% and the growth at 0.01 µM (786-0 [7]) was 90%. For the same molecule, the GI50 (K562) was 0.203 µM, the LC50 (concentration killing 50% of cells) (K562) was > 100 µM and the TGI (K562) was > 100 µM. For the same molecule, the GI50 (786-0 [8]) was 0.578 µM, the TGI (786-0 [8]) was ≥ 100 µM and the CC50 (786-0 [8]; [16]) was > 100 µM. For the same molecule, the growth at 0.1 µM (NCI-H460) was 98%, the growth at 100 µM (RXF 393) was -41% and the GI50 (SF-268 [9]) was 10.1 µM. The LC50 (concentration killing 50% of cells) (SF-268 [9]) was > 100 µM, the TGI (SF-268 [9]) was > 100 µM and the growth at 0.01 µM (SK-MEL-5) was 96%. It also gave a growth at 100 µM (UACC-257 [10]) of 25%, a growth at 0.1 µM (ACHN [11]) of 92% and a growth at 100 µM (MDA-MB-468) of -8%. The GI50 (HOP-62 [12]) was 0.445 µM, the LC50 (HOP-62 [12]) was > 100 µM and the TGI (HOP-62 [12]) was ≥ 100 µM. It also gave a growth at 0.01 µM (IGROV-1) of 108%, a growth at 1 µM (DU-145) of 27% and a growth at 0.1 µM (UACC-257 [13]) of 79%. For the same molecule, the growth at 0.1 µM (MCF7) was 83%, the GI50 (UO-31 [14]) was 14.8 µM and the TGI (UO-31 [14]) was > 100 µM. For the same molecule, the CC50 (UO-31 [14]; [16]) was > 100 µM and the growth at 0.01 µM (Hs-578T [15]) was 93%.
